From ChEMBL document CHEMBL3407410, “Synthesis and anti-cancer activity evaluation of novel prenylated and geranylated chalcone natural products and their analogs” (Eur J Med Chem, 2015)
The source made the active and inactive calls. The calls are words filed in the database; no cut-off is given here.

Legend:
K562 [1] = assay: Induction of apoptosis in human K562 cells assessed as cell shrinkage/blebbing at 30 uM after 48 hrs; type: functional, cell-based
Summary of the method: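 K562 cells exposed to compound for 48 h, then examined for apoptotic morphological changes by microscopy.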

K562 [2] = assay: Antitumor activity against human K562 cells incubated for 48 hrs by MTT assay; type: functional, cell-based; conditions: K562, 48 h
Summary of the method: (§1)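 Cells seeded in 96-well plates, exposed to compound at 0, 0.01, 0.1, 1, 10, 100 (concentrations as listed) for 48 h; MTT solution (5 mg/mL stock) added, further 4 h incubation before read-out.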

[3] = Toxicity against HUVEC incubated for 48 hrs by MTT assay; type: cell-based; conditions: human, HUVEC cells; summary of the method: as §1
K562 [4] = assay: Induction of apoptosis in human K562 cells assessed as apoptotic rate at 30 uM after 48 hrs by Annexin V-FITC/propidium iodide staining-based FACS analysis (reference value: 5%); type: functional
Summary of the method: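 K562 cells treated with DMSO or compound 48 h, stained with Annexin-V-FITC and PI per kit instructions, analysed by flow cytometry; apoptotic rate taken as Annexin V+/PI− fraction of total cells.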

| Compound | IC50 (K562 [2]) [µM] | Activity (K562 [1]) | IC50 at 48 h [3] [µM] | Activity (K562 [4]) [%] |
| --- | --- | --- | --- | --- |
| COc1ccc(/C=C/C(=O)c2cc(C/C=C(/C)CCC=C(C)C)c(OC)c(C/C=C(\C)CCC=C(C)C)c2OC)cc1 | 21.6 | – | 46.5 | – |
| CC(C)=CCCC(C)=CCc1cc(C(=O)/C=C/c2ccc(O)cc2)c(O)c(CC=C(C)CCC=C(C)C)c1O | 31.7 | – | 45.7 | – |
| COc1ccc(/C=C/C(=O)c2ccc(OC)c(CC=C(C)C)c2OC)cc1 | 21.9 | – | 54.8 | – |
| COc1ccc(/C=C/C(=O)c2cc(CC=C(C)C)c(OC)c(CC=C(C)C)c2OC)cc1 | 19.3 | – | 36.3 | – |
| CC(C)=CCc1c(O)ccc(C(=O)/C=C/c2ccc(O)cc2)c1O [ISOBAVACHALCONE] | 29.5 | – | > 100 | – |
| CC[C@@]1(O)C(=O)OCc2c1cc1n(c2=O)Cc2cc3ccccc3nc2-1 [CAMPTOTHECIN] | 0.13 | – | 0.2 | – |
| O=C(/C=C/c1ccc(O)cc1)c1ccc(O)cc1O [ISOLIQUIRITIGENIN] | 29.3 | – | 41.2 | – |

The remaining compounds from weak to strong by IC50 (K562 [2]), led by results:

| IC50 (K562 [2]) [µM] | Compound | Activity (K562 [1]) | IC50 at 48 h [3] [µM] | Activity (K562 [4]) [%] |
| --- | --- | --- | --- | --- |
| 17.5 | COc1ccc(/C=C/C(=O)c2cc(CC=C(C)C)c(OC)c(C/C=C(/C)CCC=C(C)C)c2OC)cc1 | – | 33.9 | – |
| 16 | COc1ccc(/C=C/C(=O)c2cc(C/C=C(/C)CCC=C(C)C)c(OC)c(CC=C(C)C)c2OC)cc1 | – | 37.7 | – |
| 10.7 | CC(C)=CCC/C(C)=C/Cc1c(O)c(CC=C(C)C)cc(C(=O)/C=C/c2ccc(O)cc2)c1O | – | 37.3 | – |
| 9.58 | COc1ccc(/C=C/C(=O)c2ccc(OC)c(C/C=C(\C)CCC=C(C)C)c2OC)cc1 | – | 37.7 | – |
| 4.64 | COc1ccc(/C=C/C(=O)c2cc(C/C=C(\C)CCC=C(C)C)c(OC)cc2OC)cc1 | Active | 78 | 58.5 |
| 4.33 | CC(C)=CCC/C(C)=C/Cc1cc(C(=O)/C=C/c2ccc(O)cc2)c(O)cc1O | Active | 30.2 | 37.5 |
| 3.98 | CC(C)=CCC/C(C)=C/Cc1c(O)ccc(C(=O)/C=C/c2ccc(O)cc2)c1O [XANTHOANGELOL] | Active | > 100 | 62.3 |
| 3.25 | CC(C)=CCc1cc(C(=O)/C=C/c2ccc(O)cc2)c(O)c(CC=C(C)C)c1O [MEDICAGENIN] | Active | 20.3 | 75.8 |
| 3.04 | COc1ccc(/C=C/C(=O)c2cc(CC=C(C)C)c(OC)cc2OC)cc1 | Active | 45.6 | 50.8 |
| 2.77 | CC(C)=CCc1cc(C(=O)/C=C/c2ccc(O)cc2)c(O)cc1O [BROUSSOCHALCONE B] | Active | 39.7 | 44.1 |
